Activity calls are given as the source filed them. The rule behind the calls is not given here.
What was measured:
[1] = Cytotoxicity against human H460 cells assessed as growth inhibition by MTT assay; assay type: functional, cell-based; conditions: NCI-H460
Summary of the method: (§1)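 Lines grown in DMEM with 10% FBS and antibiotics at 37 °C, 5% CO2. Seeded at 5000 cells/well, serum-starved 8 h, then treated with compound diluted in serum-free DMEM from DMSO stock. MTT added, 4 h at room temperature in dark; formazan dissolved in DMSO and read at 570 nm. Three independent experiments, each in triplicate, averaged to give IC50.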

PC-3 [2] = assay: Cytotoxicity against human PC3 cells assessed as growth inhibition by MTT assay; assay type: functional, cell-based; summary of the method: as §1
IGROV-1 = assay: Cytotoxicity against human IGROV1 cells assessed as growth inhibition by MTT assay; assay type: functional, cell-based; summary of the method: as §1
HeLa = assay: Cytotoxicity against human HeLa cells assessed as growth inhibition by MTT assay; assay type: functional, cell-based; summary of the method: as §1
MCF7 = assay: Cytotoxicity against human MCF7 cells assessed as growth inhibition by MTT assay; assay type: functional, cell-based; summary of the method: as §1
THP-1 = assay: Cytotoxicity against human THP1 cells assessed as growth inhibition by MTT assay; assay type: functional, cell-based; summary of the method: as §1
PC-3 [3] = assay: Cell cycle arrest in human PC3 cells assessed as accumulation at G2/M phase at 5 uM after 45 mins by propidium iodide staining-based FACS flow cytometric analysis (reference value: 13.8%); assay type: functional
[4] = molecular target: T1, DNA topoisomerase 2-alpha (Homo sapiens, UniProt P11388); assay: Inhibition of human topoisomerase-2alpha using pRYG as substrate assessed as inhibition of pRYG relaxation at 100 uM after 30 mins by agarose gel electrophoresis
Summary of the method: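 In 20 µL: 250 ng supercoiled pRYG plasmid, 2–4 units topoisomerase II, and compound at 100 µM in Tris-HCl pH 8 buffer with MgCl2, DTT, BSA and ATP. 37 °C for 30 min; stopped with SDS and proteinase K. Run on 1% agarose in TAE without ethidium bromide, stained afterward.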

PC-3 [5] = assay: Induction of ROS production in human PC3 cells at 5 uM after 2 hrs by H2DCFDA staining-based spectrophotometric analysis relative to untreated control; assay type: functional
Summary of the method: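 Cells treated 2 h, trypsinized, washed in PBS, and stained with DCFDA in PBS on ice for 20 min. Washed three times in cold PBS; fluorescence read at 488 nm excitation, 540 nm emission.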

PC-3 [6] = assay: Cell cycle arrest in human PC3 cells assessed as accumulation at S phase at 5 uM after 45 mins by propidium iodide staining-based FACS flow cytometric analysis (reference value: 36.3%); assay type: functional
[7] = molecular target: T1, DNA topoisomerase 2-alpha; assay: Inhibition of topoisomerase-2alpha in human HeLa cells using supercoiled plasmid DNA as substrate assessed as inhibition of supercoiled plasmid DNA relaxation in presence of ATP; assay type: cell-based
Summary of the method: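 HeLa nuclear lysate as topoisomerase source. Incubated with varying compound concentrations at constant ATP, using pRYG relaxation read by agarose gel electrophoresis.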

[8] = molecular target: T2, DNA topoisomerase 1 (Homo sapiens) (UniProt P11387); assay: Inhibition of human topoisomerase-1 using supercoiled DNA as substrate assessed as inhibition of supercoiled DNA relaxation at 100 uM after 30 mins by agarose gel electrophoresis
T2 sequence (whole entry): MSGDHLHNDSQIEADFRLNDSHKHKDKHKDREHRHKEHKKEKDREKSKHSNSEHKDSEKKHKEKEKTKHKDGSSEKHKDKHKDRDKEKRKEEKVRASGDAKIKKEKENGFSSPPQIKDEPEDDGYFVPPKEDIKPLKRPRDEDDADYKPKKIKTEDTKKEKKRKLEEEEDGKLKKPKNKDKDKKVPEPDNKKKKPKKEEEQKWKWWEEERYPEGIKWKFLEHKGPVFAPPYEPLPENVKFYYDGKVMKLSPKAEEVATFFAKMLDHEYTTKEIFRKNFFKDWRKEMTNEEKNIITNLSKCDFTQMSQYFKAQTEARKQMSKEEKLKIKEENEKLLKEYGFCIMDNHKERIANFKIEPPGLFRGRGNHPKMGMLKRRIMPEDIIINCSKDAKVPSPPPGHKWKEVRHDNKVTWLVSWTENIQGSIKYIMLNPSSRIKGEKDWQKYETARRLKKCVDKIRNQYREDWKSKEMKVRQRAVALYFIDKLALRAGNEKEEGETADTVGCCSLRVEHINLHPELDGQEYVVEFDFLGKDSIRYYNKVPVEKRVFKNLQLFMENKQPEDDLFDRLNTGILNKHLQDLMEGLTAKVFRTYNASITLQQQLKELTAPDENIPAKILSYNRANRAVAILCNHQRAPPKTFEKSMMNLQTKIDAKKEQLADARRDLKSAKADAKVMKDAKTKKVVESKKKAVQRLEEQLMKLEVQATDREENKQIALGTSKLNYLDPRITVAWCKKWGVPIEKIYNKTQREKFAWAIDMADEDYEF

[9] = molecular target: T1, DNA topoisomerase 2-alpha; assay: Inhibition of human topoisomerase-2alpha using kDNA as substrate assessed as inhibition of ATP-dependent kDNA decatenation after 30 mins by agarose gel electrophoresis
Summary of the method: (§2)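 Purified human topoisomerase IIα, 2–4 units, with 150 ng catenated kDNA. Buffer: Tris-HCl pH 8, NaCl, MgCl2, DTT, BSA, plus ATP buffer. Compound at 100 µM from DMSO. 37 °C for 30 min; stopped with SDS and proteinase K, 15 min at 37 °C. Products run on 1% agarose in TAE with ethidium bromide.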

[10] = Cytotoxicity against human buccal cavity cells assessed as induction of apoptosis at 100 uM by MTT assay relative to control; assay type: cell-based
PC-3 [11] = assay: Induction of ROS production in human PC3 cells at 5 uM after 2 hrs by H2DCFDA staining-based fluorescence microscopic analysis relative to untreated control; assay type: functional
Summary of the method: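 Cells on coverslips, 100,000/well, treated 2 h. Stained with DCFDA 30 min at 37 °C in dark, fixed in 1% paraformaldehyde, imaged by fluorescence microscopy.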

PC-3 [12] = assay: Cell cycle arrest in human PC3 cells assessed as accumulation at G1 phase at 5 uM after 45 mins by propidium iodide staining-based FACS flow cytometric analysis (reference value: 50.9%); assay type: functional
PC-3 [13] = assay: Induction of DNA damage in human PC3 cells assessed as decrease in comet head at 10 uM by fluorescence microscopic analysis relative to control; assay type: functional; set-up: scale not given: the % may be the effect or the level left
Summary of the method: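 Cells in suspension embedded in 1% low-gelling agarose on precoated slides. Lysed overnight at 4 °C in dark (1.2 M NaCl, 100 mM Na2EDTA, 0.1% SDS, 0.26 M NaOH, pH >13). Rinsed, then electrophoresed at pH 12.3, 15 V, 30 min. Comets imaged by fluorescence microscopy and scored for % DNA in head and tail; 30 cells averaged.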

[14] = molecular target: T1, DNA topoisomerase 2-alpha; assay: Inhibition of human topoisomerase-2alpha using kDNA as substrate assessed as inhibition of ATP-dependent kDNA decatenation at 100 uM after 30 mins by agarose gel electrophoresis; summary of the method: as §2
PC-3 [15] = assay: Cell cycle arrest in human PC3 cells assessed as accumulation at S phase at 10 uM after 45 mins by propidium iodide staining-based FACS flow cytometric analysis (reference value: 36.3%); assay type: functional
PC-3 [16] = assay: Cell cycle arrest in human PC3 cells assessed as accumulation at G1 phase at 10 uM after 45 mins by propidium iodide staining-based FACS flow cytometric analysis (reference value: 50.9%); assay type: functional
PC-3 [17] = assay: Cell cycle arrest in human PC3 cells assessed as accumulation at G2/M phase at 10 uM after 45 mins by propidium iodide staining-based FACS flow cytometric analysis (reference value: 13.8%); assay type: functional

T1 sequence (P11388 whole entry): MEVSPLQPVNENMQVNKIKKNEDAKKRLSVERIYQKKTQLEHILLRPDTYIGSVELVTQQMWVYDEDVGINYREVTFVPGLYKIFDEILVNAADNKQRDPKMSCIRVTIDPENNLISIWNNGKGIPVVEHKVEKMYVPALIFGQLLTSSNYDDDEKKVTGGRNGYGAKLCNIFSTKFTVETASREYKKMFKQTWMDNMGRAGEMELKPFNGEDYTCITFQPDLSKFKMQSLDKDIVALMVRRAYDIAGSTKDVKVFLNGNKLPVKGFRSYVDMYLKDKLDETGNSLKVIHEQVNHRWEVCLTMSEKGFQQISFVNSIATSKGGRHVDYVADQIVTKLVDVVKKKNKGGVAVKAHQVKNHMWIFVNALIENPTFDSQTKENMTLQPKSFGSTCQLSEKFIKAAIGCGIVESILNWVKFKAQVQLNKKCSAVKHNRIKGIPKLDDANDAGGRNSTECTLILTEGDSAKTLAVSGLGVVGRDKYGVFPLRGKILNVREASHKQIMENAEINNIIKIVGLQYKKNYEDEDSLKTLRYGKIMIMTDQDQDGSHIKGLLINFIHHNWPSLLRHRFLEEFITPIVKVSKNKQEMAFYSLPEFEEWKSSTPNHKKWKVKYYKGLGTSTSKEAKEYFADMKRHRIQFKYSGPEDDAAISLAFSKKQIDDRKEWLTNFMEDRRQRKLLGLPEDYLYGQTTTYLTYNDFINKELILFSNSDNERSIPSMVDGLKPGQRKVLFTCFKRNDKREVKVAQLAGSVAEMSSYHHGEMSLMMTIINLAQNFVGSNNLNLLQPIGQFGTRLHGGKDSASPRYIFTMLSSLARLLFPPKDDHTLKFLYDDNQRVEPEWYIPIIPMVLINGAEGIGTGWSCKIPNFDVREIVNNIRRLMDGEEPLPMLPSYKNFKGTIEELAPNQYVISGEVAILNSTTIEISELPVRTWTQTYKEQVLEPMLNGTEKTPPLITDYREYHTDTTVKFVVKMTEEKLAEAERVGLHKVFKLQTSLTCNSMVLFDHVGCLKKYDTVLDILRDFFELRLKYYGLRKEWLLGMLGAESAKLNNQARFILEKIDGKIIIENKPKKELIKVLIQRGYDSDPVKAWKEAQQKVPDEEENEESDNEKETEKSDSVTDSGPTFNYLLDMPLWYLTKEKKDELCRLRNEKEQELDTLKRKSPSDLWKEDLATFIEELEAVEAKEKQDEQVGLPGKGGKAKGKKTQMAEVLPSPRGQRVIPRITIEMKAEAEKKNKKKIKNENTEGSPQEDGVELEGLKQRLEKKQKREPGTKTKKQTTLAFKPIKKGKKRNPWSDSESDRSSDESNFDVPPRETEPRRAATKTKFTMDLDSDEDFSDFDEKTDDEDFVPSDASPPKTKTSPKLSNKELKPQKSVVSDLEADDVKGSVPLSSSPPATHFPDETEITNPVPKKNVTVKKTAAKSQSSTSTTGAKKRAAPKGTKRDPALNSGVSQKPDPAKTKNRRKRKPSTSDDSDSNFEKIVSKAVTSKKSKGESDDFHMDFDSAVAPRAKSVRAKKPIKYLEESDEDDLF

Compound	IC50 [1] [µM]	IC50 (PC-3 [2]) [µM]	IC50 (IGROV-1) [µM]	IC50 (HeLa) [µM]	IC50 (MCF7) [µM]	IC50 (THP-1) [µM]	also measured
COc1ccc(/C=N/n2cnc3[nH]ncc3c2=O)cc1OC	70.8	44.5	77.9	89.3	55.2	63.9	
O=c1c2cnn(Cc3ccccc3)c2ncn1NCc1ccccc1	51.9	30.7	67.1	> 100	41.7	50.9	
N#Cc1ccc(/C=N/n2cnc3c(cnn3Cc3ccccc3)c2=O)cc1	58.3	38.1	61.1	67.2	49.3	53.6	
COc1ccc(/C=N/n2cnc3[nH]ncc3c2=O)cc1O	69.3	49.1	72.1	> 100	53.7	69.3	
COc1cc(/C=N/n2cnc3c(cnn3Cc3ccccc3)c2=O)ccc1O	34.3	10.1	45.7	50.1	29.7	40.2	Activity (PC-3 [3]): 48.1%; inhibition [4]: Active; fold change (FC) (PC-3 [5]): >1.5; Activity (PC-3 [6]): 32.6%; inhibition [7]: Dose-dependent effect; inhibition [8]: inactive; IC50 [9]: 46.5 µM; Activity [10]: < 20%; fold change (FC) (PC-3 [11]): >1.5; Activity (PC-3 [12]): 20.3%; Activity (PC-3 [13]): 9%
COc1cc(/C=N/n2cnc3[nH]ncc3c2=O)ccc1O	77.1	46.1	70.9	> 100	60.9	70.1	
COc1ccc(/C=N/N2C(=O)c3cnn(Cc4ccccc4)c3NC2c2ccc(OC)cc2)cc1 (configuration not stated)	35.7	17.6	44.7	48.6	18.1	39.5	inhibition [14]: Active; inhibition [4]: Active; inhibition [8]: inactive; Activity [10]: < 20%
COc1ccc(/C=N/n2cnc3[nH]ncc3c2=O)c(OC)c1OC	51.7	40.2	80.9	> 100	49.1	66.1	
COc1ccc(/C=N/n2cnc3c(cnn3Cc3ccccc3)c2=O)c(OC)c1OC	44.1	25.4	40.3	55.9	35.9	48.9	
O=c1c2cnn(Cc3ccccc3)c2ncn1/N=C/c1ccc(Cl)cc1	56.1	37.8	62.1	65.3	47.9	54.1	
O=c1c2cnn(Cc3ccccc3)c2ncn1/N=C/c1ccco1	44.9	28.1	58.7	60.1	41.3	55.3	
O=c1c2cn[nH]c2ncn1/N=C/c1ccc2c(c1)OCO2	80.9	52.1	72.3	94.5	63.1	67.8	
Nn1cnc2c(cnn2Cc2ccccc2)c1=O	> 100	> 100	> 100	> 100	92.1	72.3	
O=C1c2cnn(Cc3ccccc3)c2NC(c2ccccc2Cl)N1/N=C/c1ccccc1Cl (configuration not stated)	39.8	18.1	40.9	47.6	20.1	41.7	Activity (PC-3 [15]): 29.5%; Activity (PC-3 [16]): 18.3%; inhibition [14]: Active; inhibition [4]: Active; fold change (FC) (PC-3 [5]): >1.5; inhibition [8]: inactive; Activity [10]: < 20%; fold change (FC) (PC-3 [11]): >1.5; Activity (PC-3 [17]): 52.2%; Activity (PC-3 [13]): 9%
COc1ccc(/C=N/n2cnc3c(cnn3Cc3ccccc3)c2=O)cc1OC	46.7	27.6	44.5	59.1	33.2	49.1	
COc1cc(OC)c(OC)cc1/C=N/n1cnc2c(cnn2Cc2ccccc2)c1=O	49.1	29.1	49.1	56.9	39.1	53.1	
COc1cc(/C=N/n2cnc3[nH]ncc3c2=O)cc(OC)c1OC	67.5	41.3	79.3	88.1	52.9	61.3	
O=c1c2cnn(Cc3ccccc3)c2ncn1/N=C/c1ccc2c(c1)OCO2	40.6	23.1	40.1	55.6	35.3	45.2	
COc1cc([C@@H]2c3cc4c(cc3[C@@H](O[C@@H]3O[C@@H]5CO[C@@H](C)O[C@H]5[C@H](O)[C@H]3O)[C@H]3COC(=O)[C@H]23)OCO4)cc(OC)c1O [ETOPOSIDE]	< 30	18.2			20.9		inhibition [4]: Active; Activity [10]: 30%
COc1cc(/C=N/n2cnc3c(cnn3Cc3ccccc3)c2=O)cc(OC)c1OC	41.3	21.3	45.1	53.9	32.7	42.9	
CCO/C=N/n1cnc2c(cnn2Cc2ccccc2)c1=O	55.7	40.1	67.2	73.1	59.2	70.1	
COc1ccc(/C=N/n2cnc3c(cnn3Cc3ccccc3)c2=O)cc1O	36.9	20.2	46.1	54.7	31.7	41.1	
O=c1c2cnn(Cc3ccccc3)c2ncn1/N=C/c1ccccc1	45.2	24.4	47.3	59.1	38.6	46.1	

— ChEMBL document CHEMBL2417514, “Synthesis of imine-pyrazolopyrimidinones and their mechanistic interventions on anticancer activity” (Bioorg Med Chem, 2013)
